From ChEMBL document CHEMBL1806497, “Design, synthesis and evaluation of N-benzoylindazole derivatives and analogues as inhibitors of human neutrophil elastase” (Bioorg Med Chem, 2011) come the findings set out here.

The target of data set [1] is T1, Neutrophil elastase (Homo sapiens) (UniProt P08246).
T1 sequence (whole entry): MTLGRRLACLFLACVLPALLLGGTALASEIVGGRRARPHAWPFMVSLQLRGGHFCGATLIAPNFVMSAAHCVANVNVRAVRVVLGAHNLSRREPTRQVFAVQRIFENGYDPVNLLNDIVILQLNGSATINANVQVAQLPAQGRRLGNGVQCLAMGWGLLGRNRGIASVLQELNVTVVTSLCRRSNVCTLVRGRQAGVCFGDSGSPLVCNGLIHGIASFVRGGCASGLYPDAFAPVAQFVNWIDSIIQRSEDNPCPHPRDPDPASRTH
Kind of data set: Inhibition of human neutrophil elastase using N-methylsuccinyl-Ala-Ala-Pro-Val-7-amino-4-methyl-coumarin as substrate at < 55 uM measured every 30 secs for 10 mins by fluorescence microplate reader. The essentials:
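20 mU/mL HNE in 200 mM Tris–HCl pH 7.5, 0.01% BSA, 0.05% Tween-20, 1% DMSO final, added to compound dilutions. Reaction started with 25 µM substrate, read every 30 s for 10 min at 25 °C (ex 355/em 460 nm). IC50 from % inhibition vs log concentration, at least six points; mean of ≥3 independent experiments.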

Data set [2] deals with T1, Neutrophil elastase (Homo sapiens). Kind of data set: Inhibition of human neutrophil elastase assessed as cleavage of substrate N-methylsuccinyl-Ala-Ala-Pro-Val-7-amino-4-methyl-coumarin at 600 nM measured upto 120 mins by fluorescence microplate reader.
Data set [3] addresses Urokinase-type plasminogen activator (Homo sapiens, UniProt P00749). Kind of data set: Inhibition of human urine urokinase using benzyloxycarbonyl-Gly-Gly-Arg-7-amino-4-methylcoumarin as substrate by spectrophotometric analysis. The essentials:
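30 U/mL urokinase in 0.1 M Tris–HCl pH 8.0 with 30 µM substrate, 25 °C. Fluorescence read at ex 355/em 460 nm. IC50 from % inhibition vs log concentration, at least six points; mean of ≥3 experiments.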

The target of data set [4] is T2, Neutrophil elastase (Homo sapiens, UniProt P08246).
T2 sequence (P08246 whole entry): T1 sequence (whole entry)
Kind of data set: Inhibition of human neutrophil elastase using N-methylsuccinyl-Ala-Ala-Pro-Val-7-amino-4-methyl-coumarin as substrate measured every 30 secs for 10 mins by fluorescence microplate reader.

The target of data set [5] is T1, Neutrophil elastase (Homo sapiens). Kind of data set: Inhibition of human neutrophil elastase assessed as cleavage of substrate N-methylsuccinyl-Ala-Ala-Pro-Val-7-amino-4-methyl-coumarin at 600 nM after 5 hrs by fluorescence microplate reader. Put shortly: (§1)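 HNE incubated with compound at 600 nM; substrate cleavage followed fluorimetrically for the first 180 min and out to 10 h, with a vehicle control. More fluorogenic substrate added after the 10 h incubation to test residual enzyme activity.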

The nature of data set [6]: Inhibition of human pancreatic chymotrypsin using Suc-Ala-Ala-Pro-Phe-7-amino-4-methylcoumarin as substrate by spectrophotometric analysis. The essentials: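 30 nM chymotrypsin in 0.05 M Tris–HCl pH 8.0 with 100 µM substrate, 25 °C. Fluorescence read at ex 355/em 460 nm. IC50 from % inhibition vs log concentration, at least six points; mean of ≥3 experiments.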
For data set [7], the target named is T1, Neutrophil elastase (Homo sapiens). Kind of data set: Inhibition of human neutrophil elastase assessed as cleavage of substrate N-methylsuccinyl-Ala-Ala-Pro-Val-7-amino-4-methyl-coumarin at 600 nM after 10 hrs by fluorescence microplate reader. The essentials:
as §1

The target is the same in data set [8]. Briefly: Competitive inhibition of human neutrophil elastase assessed as hydrolysis of fluorogenic substrate N-methylsuccinyl-Ala-Ala-Pro-Val-7-amino-4-methyl-coumarin by Lineweaver-Burk plot analysis. Put shortly: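 HNE kinetics with inhibitor at 0 and 40 nM over varied substrate concentrations; double-reciprocal Lineweaver–Burk plot, representative of three independent experiments.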

For data set [9], the target named is Prothrombin (Homo sapiens, UniProt P00734). Kind of data set: Inhibition of human plasma thrombin benzoyl-Phe-Val-Arg-7-amino-4-methylcoumarin as substrate by spectrophotometric analysis. The essentials: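 Fluorescence read at ex 355/em 460 nm. IC50 from % inhibition vs log concentration, at least six points; mean of ≥3 experiments.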
Data set [10] is described as follows: Stability of the compound in aqueous buffer pH 7.3 assessed as hydrolysis of the compound after 10 hrs by spectrophotometric analysis. The data set is classed as physicochemical. The conditions noted are these: pH 7.3, 10 h. Put shortly: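 Compound at 20 µM in 0.05 M phosphate buffer pH 7.3, 25 °C. Absorbance spectra (230–330 nm) scanned repeatedly over time to follow spontaneous hydrolysis; scans representative of two independent experiments.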

The target of data set [11] is T1, Neutrophil elastase (Homo sapiens). Kind of data set: Inhibition of human neutrophil elastase assessed as cleavage of substrate N-methylsuccinyl-Ala-Ala-Pro-Val-7-amino-4-methyl-coumarin at 600 nM measured upto 90 mins by fluorescence microplate reader. Put shortly:
as §1

Structures are written as SMILES. pIC50: −log10 of the molar value. Calls of active or inactive are those of the source. The calls are words filed in the database; no cut-off is given here.

What is called inhibition is the relative decrease from the control value, in per cent. `COC(=O)c1nn(C(=O)c2cccc(N)c2)c2ccccc12`: in data set [1], the inhibition result is “inactive”.
Same read-out and setting: for `CCOC(=O)c1nn(C(=O)c2cccc3ccccc23)c2ccccc12` the value was “inactive”; for `Cc1ccc(S(=O)(=O)n2nc(C(=O)Nc3ccccc3)c3ccccc32)cc1`, “inactive”; for `CCOC(=O)c1nn(C(=O)c2cccc([N+](=O)[O-])c2)c2ccccc12`, “inactive”.
The same measure, in the same setting: for `CCOC(=O)c1nn(C(=O)C2CCCCC2)c2ccccc12` the value was “inactive”.
Still for that read-out and setting: for `O=C(Nc1ccccc1)c1nn(C(=O)c2ccccc2Cl)c2ccccc12` the value was “inactive”; for `CCOC(=O)c1nn(C(=O)c2ccncc2)c2ccccc12`, “inactive”; for `O=C(Nc1ccccc1)c1nn(C(=O)c2ccncc2)c2ccccc12`, “inactive”.
On to `O=C(O)c1nn(C(=O)c2ccccc2)c2ccccc12`, for which the inhibition entry in [1] was “inactive”.
For orientation: pIC50 means −log10 of the IC50, conventionally taken in molar units. High values mean a small IC50, low ones a large IC50. Take `COC(=O)c1nn(C(=O)c2ccsc2)c2ccccc12`: in [2], the inhibition entry is “Active”. Further, the values for the pIC50 in data set [3], in data set [4] and in data set [6] were 4.92, 6.51 and 6.59, respectively. In data set [5], the inhibition is 50%. The inhibition entry in data set [7] is “inactive”.
Take `CCOC(=O)c1nn(C(=O)c2cccc(C(F)(F)F)c2)c2ccccc12`: the inhibition entry in data set [1] is “inactive”.
Same read-out and setting: for `O=C(Nc1ccccc1)c1nn(Cc2ccc(Cl)cc2)c2ccccc12` the value was “inactive”.
As to `CCOC(=O)c1nn(C(=O)Nc2cccc(OC)c2)c2ccccc12`, the inhibition result in data set [1] was “inactive”.
Same read-out and setting: then `CCOC(=O)c1nn(C(=O)c2cc(OC)c(OC)c(OC)c2)c2ccccc12`, with “inactive”.
`COC(=O)c1nn(C(=O)c2ccccc2)c2ccccc12`: the inhibition entry in data set [8] and in data set [2] was “Active” in each case. The pIC50 in data set [9] was 4.85; in data set [3] it was 5.92; in [4], 7.05; in data set [6], 7.09. Also, the Stability entry in [10] is recorded as “Unstable”. Further, the inhibition in data set [5] was determined as 50%. For the same molecule, the inhibition result in data set [7] is “inactive”.
As to `CCOC(=O)c1nn(CC(=O)c2ccccc2)c2ccccc12`, the inhibition result in data set [1] was “inactive”.
Still for that read-out and setting: for `O=C(Nc1ccccc1)c1nn(C(=O)c2ccc([N+](=O)[O-])cc2)c2ccccc12` the value was “inactive”.
In the case of `CCOC(=O)c1nn(C(=O)c2ccccc2Cl)c2ccccc12`, the inhibition result in [1] was “inactive”.
The same measure, in the same setting: then `O=C(Nc1ccccc1)c1nn(-c2ccc(Cl)cc2)c2ccccc12`, with “inactive”.
On to `COC(=O)c1nn(C(=O)c2cccc(C)c2)c2ccccc12`, for which the inhibition entry in [8] and in [2] was “Active” each time. The pIC50 in data set [9] is 5.29; in [3], 6.06; in data set [4] it was 6.89; in [6], 7.52. Further, the inhibition entry in [7] is “inactive”.
Consider `COc1cccc(C(=O)n2nc(C)c3ccccc32)c1`, for which, in [1], the inhibition result is “inactive”.
For the molecule `O=C(Nc1ccccc1)c1nn(S(=O)(=O)c2ccc(Cl)cc2)c2ccccc12`, the inhibition result in [1] is “inactive”.
For `CC(C)OC(=O)c1nn(C(=O)c2ccccc2)c2ccccc12`, the pIC50 in data set [9] is 5.11; in [3], 5.20; in [4] it was 6.62; in [6], 7.33. Also, in data set [2], the inhibition entry is “Active”. For the same molecule, in data set [5], the inhibition is 50%. Besides, the inhibition entry in [7] is “inactive”.
Regarding `O=C(OCC(F)(F)F)c1nn(C(=O)c2ccccc2)c2ccccc12`, the pIC50 was 5.17 in [9], 5.00 in [3], 6.59 in data set [4] and 8.54 in data set [6]. For the same molecule, the inhibition result in data set [2] was “Active”. For the same molecule, in [5], the inhibition came out at 50%. In data set [7], the inhibition entry is “inactive”.
With `CCOC(=O)c1nn(C(=O)c2ccc([N+](=O)[O-])cc2)c2ccccc12`, the inhibition entry in data set [1] was “inactive”.
`CCCC(=O)n1nc(C(=O)OCC)c2ccccc21`: the negative-log IC50 (pIC50) in data set [9] is 5.28; in data set [3] it was 4.85; in data set [4], 6.74; in data set [6] it was 6.37. Further, the inhibition entry in data set [11] was “Active”. For the same molecule, the inhibition entry in [5] and in [7] was “inactive” each time.
Regarding `CCOC(=O)c1nn(C(=O)Nc2ccc(Cl)cc2)c2ccccc12`, the inhibition entry in [1] was “inactive”.
